From ChEMBL document CHEMBL3046144, “Insecticidal and fumigant activities of Cinnamomum cassia bark-derived materials against Mechoris ursulus (Coleoptera: attelabidae)” (2000)

Experiments:
Assay type in all cases: functional
Attelabidae [1] = assay: Insecticidal activity against Mechoris ursulus assessed as mortality at 1 mg/paper at 25 +/- 1 degC measured after 48 hr by filter paper diffusion method
Outline: (§1)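 M. ursulus larvae. Compound in 1 mL acetone applied to a filter paper (50-mm diameter), dried in a hood 2 min, then placed in the bottom of a polyethylene cup with the larvae. Controls got 1 mL acetone. Held at 25 ± 1 °C, 50-60% RH, 16L:8D. Run in triplicate, mean ± SE.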

Attelabidae [2] = assay: Insecticidal activity against Mechoris ursulus assessed as mortality at 2.5 mg/paper at 25 +/- 1 degC measured after 48 hr by filter paper diffusion method; outline: as §1
Attelabidae [3] = assay: Insecticidal activity against Mechoris ursulus assessed as mortality at 5 mg/paper at 25 +/- 1 degC measured after 48 hr by filter paper diffusion method; outline: as §1

SMILES	mortality (Attelabidae [1])	mortality (Attelabidae [2])	mortality (Attelabidae [3])
O=Cc1ccccc1O [SALICYLADEHYDE]	74.4%	88.9%	100%
O=C/C=C/c1ccccc1 [CINNAMALDEHYDE]	83.3%	100%	100%
C=CCc1ccc(O)c(OC)c1 [EUGENOL]	66.7%	90%	100%
O=C(O)/C=C/c1ccccc1 [CINNAMIC ACID]	53.3%	73.3%	86.7%
OC/C=C/c1ccccc1 [CINNAMIC ALCOHOL]	–	–	50%
